One may read the IC50 as the midpoint of a concentration-inhibition curve.

In one assay the test system is A549. The assay can be described thus: Cytotoxicity against human A549 cells after 2 days by sulforhodamine B assay. It counts as functional, cell-based. The settings on record: A549, 48 h. The essentials:
(§1)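 Cells plated at 5 × 10⁴/mL in RPMI-1640 with 5% fetal bovine serum; next day dosed at 0.5, 5, 50, 500 and 5000 ng/mL and cultured 2 days. Survival read by sulforhodamine B staining; IC50 taken from growth curves. Standard deviations below 30%.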

The subject of another assay is HL-60. Briefly: Cytotoxicity against human HL60 cells after 2 days by sulforhodamine B assay. It counts as functional, cell-based. The settings on record: HL-60, 48 h. The essentials:
as §1
(In general: Sulforhodamine B stains cellular protein and so reports cell mass.)

The target of assay [1] is Epidermal growth factor receptor (Homo sapiens, UniProt P00533). The assay can be described thus: Inhibition of recombinant EGFR (unknown origin) after 10 mins by DELFIA/time-resolved fluorometry.
Chain of Epidermal growth factor receptor (P00533 whole entry): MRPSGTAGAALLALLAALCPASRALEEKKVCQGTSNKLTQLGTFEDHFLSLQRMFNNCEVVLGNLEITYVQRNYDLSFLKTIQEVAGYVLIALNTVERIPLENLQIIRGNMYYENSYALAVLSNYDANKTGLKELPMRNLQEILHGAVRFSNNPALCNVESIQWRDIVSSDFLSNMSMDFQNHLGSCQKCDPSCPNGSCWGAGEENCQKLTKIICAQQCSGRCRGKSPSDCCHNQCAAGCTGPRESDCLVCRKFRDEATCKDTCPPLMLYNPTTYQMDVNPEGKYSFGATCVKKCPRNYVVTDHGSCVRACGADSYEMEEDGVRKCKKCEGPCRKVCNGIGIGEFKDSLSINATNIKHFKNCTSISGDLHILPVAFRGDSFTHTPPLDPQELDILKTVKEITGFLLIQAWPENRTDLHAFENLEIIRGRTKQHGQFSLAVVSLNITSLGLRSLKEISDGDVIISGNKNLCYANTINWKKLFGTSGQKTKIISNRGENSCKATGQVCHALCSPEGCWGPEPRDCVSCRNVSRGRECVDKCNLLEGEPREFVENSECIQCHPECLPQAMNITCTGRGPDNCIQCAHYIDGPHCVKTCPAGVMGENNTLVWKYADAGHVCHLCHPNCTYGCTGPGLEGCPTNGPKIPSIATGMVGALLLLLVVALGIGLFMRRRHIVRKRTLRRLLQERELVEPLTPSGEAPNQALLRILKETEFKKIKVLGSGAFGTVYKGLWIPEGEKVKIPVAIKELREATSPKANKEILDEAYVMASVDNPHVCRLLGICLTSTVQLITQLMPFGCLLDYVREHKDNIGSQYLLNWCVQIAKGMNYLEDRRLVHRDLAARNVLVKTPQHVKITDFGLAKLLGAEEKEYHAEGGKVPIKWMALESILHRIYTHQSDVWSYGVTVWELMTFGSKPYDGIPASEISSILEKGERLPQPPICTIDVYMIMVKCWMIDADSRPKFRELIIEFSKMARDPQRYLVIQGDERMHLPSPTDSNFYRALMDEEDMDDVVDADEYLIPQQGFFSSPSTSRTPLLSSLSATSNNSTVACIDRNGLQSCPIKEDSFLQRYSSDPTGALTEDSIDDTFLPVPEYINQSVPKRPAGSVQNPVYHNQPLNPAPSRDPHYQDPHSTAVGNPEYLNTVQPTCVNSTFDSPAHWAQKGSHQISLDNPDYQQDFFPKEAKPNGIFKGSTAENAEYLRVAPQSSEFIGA
Assay [2] has as its target Receptor tyrosine-protein kinase erbB-2 (Homo sapiens, UniProt P04626). The assay can be described thus: Inhibition of recombinant ErbB-2 (unknown origin) after 10 mins by DELFIA/time-resolved fluorometry. The essentials: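 Compound in DMSO, diluted in 25 mM HEPES pH 7.4, preincubated 10 min at room temperature with 12.5 ng recombinant ErbB-2. Reaction buffer with 20 mM HEPES, 2 mM MnCl₂, Na₃VO₄ and 1 mM DTT; 0.1 mM ATP–50 mM MgCl₂ added for 1 h. After washes, europium-labeled anti-phosphotyrosine antibody (400 ng) 1 h; enhancement solution, time-resolved fluorescence ex 340/em 615 nm. IC50 from percent-inhibition curves.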

Chain of Receptor tyrosine-protein kinase erbB-2 (P04626 whole entry): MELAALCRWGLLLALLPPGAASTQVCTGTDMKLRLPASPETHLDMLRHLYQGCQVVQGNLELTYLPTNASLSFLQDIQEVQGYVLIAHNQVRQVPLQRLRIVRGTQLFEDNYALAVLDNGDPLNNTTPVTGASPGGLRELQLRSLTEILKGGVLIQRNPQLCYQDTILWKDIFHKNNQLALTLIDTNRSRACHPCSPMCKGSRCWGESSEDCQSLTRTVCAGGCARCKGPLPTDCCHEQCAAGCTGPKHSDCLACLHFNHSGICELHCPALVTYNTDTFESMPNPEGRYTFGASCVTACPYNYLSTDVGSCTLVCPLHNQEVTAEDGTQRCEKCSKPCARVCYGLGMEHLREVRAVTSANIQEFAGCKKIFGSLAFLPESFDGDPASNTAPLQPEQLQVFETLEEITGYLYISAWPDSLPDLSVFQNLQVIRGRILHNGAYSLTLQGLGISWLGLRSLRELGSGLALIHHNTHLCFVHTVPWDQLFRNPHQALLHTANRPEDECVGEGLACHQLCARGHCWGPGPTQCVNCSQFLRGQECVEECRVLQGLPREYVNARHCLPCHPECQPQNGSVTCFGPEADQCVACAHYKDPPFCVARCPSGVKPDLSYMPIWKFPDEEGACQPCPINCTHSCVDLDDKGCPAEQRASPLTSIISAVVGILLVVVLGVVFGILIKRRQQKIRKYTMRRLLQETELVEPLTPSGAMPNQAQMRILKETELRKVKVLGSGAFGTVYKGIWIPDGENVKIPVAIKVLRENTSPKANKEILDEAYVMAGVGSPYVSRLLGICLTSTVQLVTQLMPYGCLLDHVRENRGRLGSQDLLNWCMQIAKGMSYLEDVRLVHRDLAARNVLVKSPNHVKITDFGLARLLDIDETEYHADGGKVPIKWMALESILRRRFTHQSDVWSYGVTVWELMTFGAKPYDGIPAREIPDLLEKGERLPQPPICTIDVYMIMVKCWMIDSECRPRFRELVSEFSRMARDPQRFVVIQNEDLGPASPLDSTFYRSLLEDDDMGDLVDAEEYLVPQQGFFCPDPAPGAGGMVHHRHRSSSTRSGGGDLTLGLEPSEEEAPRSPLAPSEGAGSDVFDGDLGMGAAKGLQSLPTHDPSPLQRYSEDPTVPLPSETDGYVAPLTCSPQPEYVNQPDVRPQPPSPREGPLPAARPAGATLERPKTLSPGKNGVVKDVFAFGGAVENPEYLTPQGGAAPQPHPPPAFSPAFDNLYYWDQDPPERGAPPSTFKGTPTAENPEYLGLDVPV

Consider `CN(C)C/C=C/C(=O)Nc1ccc(-c2cncc(C#N)c2Nc2ccc(OCc3ccccn3)c(Cl)c2)cc1`, for which the IC50 in the assay with A549 was > 10 µM; in the assay on HL-60, > 10 µM; in assay [1], > 5 µM.

Take `CCOc1cc([N+](=O)[O-])c(C(=O)Nc2ccc(OCc3ccccn3)c(Cl)c2)cc1NC(=O)c1ccc(CN2CCN(C)CC2)cc1`: the results for the half-maximal inhibitory concentration (IC50) with A549 and in the assay on HL-60 were 3.5 µM and 5 µM, respectively.

Take `Cc1ncc(C#N)c(Nc2ccc(OCc3ccccn3)c(Cl)c2)c1/C=C/c1cccc(NC(=O)/C=C/CN(C)C)c1`: the IC50 in assay [2] was > 10 µM; in assay [1], > 5 µM.

As to `CC(=O)c1ccc(Nc2c(C#N)cncc2-c2ccc(NC(=O)/C=C/CN(C)C)cc2)cc1`, the values for the IC50 (in the assay with A549; in the assay on HL-60; in assay [1]) were > 10 µM, > 10 µM and > 5 µM, respectively.

As for `Cc1ncc(C#N)c(Nc2ccc(OCc3ccccn3)c(Cl)c2)c1C#Cc1ccc(CNCCS(C)(=O)=O)o1`, in assay [1], the IC50 was determined as 1.5 µM.

As to `Cc1ncc(C#N)c(Oc2ccc(OCc3ccccn3)c(Cl)c2)c1C#Cc1ccc(CNCCS(C)(=O)=O)o1`, the IC50 in assay [1] was > 5 µM.

For `CCOc1cc([N+](=O)[O-])c(C(=O)Nc2ccc(F)c(Cl)c2)cc1NC(=O)c1ccc(CN2CCN(C)CC2)cc1`, the results for the IC50 (in the assay with A549; in the assay on HL-60; in assay [1]) were 6 µM, 5.5 µM and 5 µM, respectively.

Regarding `CCOc1ccc(C(=O)Nc2nccc(-c3cccnc3)n2)cc1NC(=O)c1ccc(CN2CCN(C)CC2)cc1`, the half-maximal inhibitory concentration (IC50) in the assay with A549 and in the assay on HL-60 was > 10 µM throughout.

Take `CN1CCN(Cc2ccc(C(=O)Nc3ccc(-c4cncc(C#N)c4Nc4ccc(OCc5ccccn5)c(Cl)c4)cc3)cc2)CC1`: the IC50 is > 10 µM with A549, 6 µM in the assay on HL-60 and 2.3 µM in assay [1].

As for `Cc1ncc(C#N)c(Nc2ccc(OCc3ccccn3)c(Cl)c2)c1/C=C/c1ccc(CNCCS(C)(=O)=O)o1`, the values for the half-inhibitory concentration (IC50) in assay [2] and in assay [1] were > 10 µM and > 5 µM, respectively.

Take `CCOc1cc([N+](=O)[O-])c(C(=O)Nc2ccc(OCc3cccc(F)c3)c(Cl)c2)cc1NC(=O)/C=C/CN(C)C`: the figures for the IC50 (with A549; in the assay with HL-60; in assay [1]) were 3.5 µM, 4 µM and 2 µM, respectively.

Take `Cc1ccc(NC(=O)/C=C/CN(C)C)cc1C(=O)Nc1nccc(-c2cccnc2)n1`: the IC50 with A549 is > 10 µM; in assay [1], 5 µM.

On to `CCOc1cc(N)c(C(=O)Nc2ccc(F)c(Cl)c2)cc1NC(=O)c1ccc(CN2CCN(C)CC2)cc1`, for which the figures for the IC50 (in the assay on A549; in the assay on HL-60; in assay [1]) were > 10 µM, > 10 µM and 0.8 µM, respectively.

Turning to `Cc1ncnc(Oc2ccc(OCc3ccccn3)c(Cl)c2)c1C#Cc1ccc(CNCCS(C)(=O)=O)o1`, the IC50 in assay [1] is > 5 µM.

With `CCOc1cc(N)c(C(=O)Nc2ccc(OCc3ccccn3)c(Cl)c2)cc1NC(=O)c1ccc(CN2CCN(C)CC2)cc1`, the figures for the IC50 (in the assay with A549; in the assay with HL-60; in assay [1]) were 6 µM, 8 µM and 1 µM, respectively.

For the molecule `Cc1ncnc(Nc2ccc(OCc3cccc(F)c3)c(Cl)c2)c1C#Cc1ccc(CNCCS(C)(=O)=O)o1`, the IC50 is > 10 µM in assay [2] and 0.045 µM in assay [1].

As for `Cc1ccc(NC(=O)c2ccc(CN3CCN(C)CC3)cc2)cc1C(=O)Nc1nccc(-c2cccc(F)c2)n1`, the values for the IC50 (in the assay with A549; in assay [1]) were > 10 µM and 6 µM, respectively.

For `CCOc1ccc(C(=O)Nc2ccc(OCc3ccccn3)c(Cl)c2)cc1NC(=O)/C=C/CN(C)C`, the half-maximal inhibitory concentration (IC50) is > 10 µM in the assay on A549, > 10 µM in the assay on HL-60 and 1.2 µM in assay [1].

`Cc1ccc(NC(=O)/C=C/CN(C)C)cc1C(=O)Nc1ccc(OCc2cccc(F)c2)c(Cl)c1`: the IC50 with A549 amounted to 7 µM; in the assay with HL-60, 5.5 µM; in assay [1], 0.45 µM.

Regarding `CN(C)C/C=C/C(=O)Nc1ccc(-c2cncc(C#N)c2Nc2ccc(F)c(Cl)c2)cc1`, the IC50 is > 10 µM with A549, 6 µM with HL-60 and 3.5 µM in assay [1].

Turning to `CCOc1ccc(C(=O)Nc2nccc(-c3cccnc3)n2)cc1NC(=O)/C=C/CN(C)C`, the values for the IC50 (with A549; in the assay with HL-60; in assay [1]) were > 10 µM, > 10 µM and 6 µM, respectively.

In the case of `Cc1ncnc(Nc2ccc(OCc3cccc(F)c3)c(Cl)c2)c1/C=C/c1cccc(NC(=O)/C=C/CN(C)C)c1`, the IC50 is > 10 µM in assay [2] and > 5 µM in assay [1].

`CCOc1cc(N)c(C(=O)Nc2ccc(OCc3cccc(F)c3)c(Cl)c2)cc1NC(=O)/C=C/CN(C)C`: the IC50 with A549 amounted to 5.5 µM; in the assay on HL-60 it was 6 µM; in assay [1], 1.5 µM.

Turning to `CC(=O)c1ccc(Nc2c(C#N)cncc2-c2ccc(NC(=O)c3ccc(CN4CCN(C)CC4)cc3)cc2)cc1`, the IC50 is > 10 µM with A549, 5 µM with HL-60 and > 5 µM in assay [1].

As for `CCOc1ccc(C(=O)Nc2ccc(OCc3ccccn3)c(Cl)c2)cc1NC(=O)c1ccc(CN2CCN(C)CC2)cc1`, the IC50 with A549 is 6 µM; with HL-60, > 10 µM; in assay [1] it was 3.5 µM.

On to `CN(C)C/C=C/C(=O)Nc1ccc(-c2cncc(C#N)c2Nc2ccc(OCc3cccc(F)c3)c(Cl)c2)cc1`, for which the results for the IC50 (in the assay with A549; with HL-60; in assay [1]) were 7 µM, > 10 µM and 0.66 µM, respectively.

Consider `Cc1ncnc(Nc2ccc(OCc3cccc(F)c3)c(Cl)c2)c1/C=C/c1ccc(CNCCS(C)(=O)=O)o1`, for which the IC50 was > 10 µM in assay [2] and 0.46 µM in assay [1].

For the molecule `CCOc1cc(N)c(C(=O)Nc2ccc(OCc3cccc(F)c3)c(Cl)c2)cc1NC(=O)c1ccc(CN2CCN(C)CC2)cc1`, the 50% inhibitory concentration (IC50) worked out at 6 µM in the assay on A549, 7 µM with HL-60 and 5 µM in assay [1].

For the molecule `CN1CCN(Cc2ccc(C(=O)Nc3ccc(-c4cncc(C#N)c4Nc4ccc(OCc5cccc(F)c5)c(Cl)c4)cc3)cc2)CC1`, the IC50 is 6 µM with A549, 1.8 µM in the assay with HL-60 and 2.5 µM in assay [1].

As for `CCOc1cc(N)c(C(=O)Nc2ccc(F)c(Cl)c2)cc1NC(=O)/C=C/CN(C)C`, the IC50 with A549 was > 10 µM; with HL-60 it was > 10 µM; in assay [1], 4.5 µM.

With `CCOc1cc([N+](=O)[O-])c(C(=O)Nc2ccc(OCc3cccc(F)c3)c(Cl)c2)cc1NC(=O)c1ccc(CN2CCN(C)CC2)cc1`, the results for the IC50 (with A549; with HL-60; in assay [1]) were 6 µM, 4.5 µM and 5.5 µM, respectively.

Take `CCOc1cc(N)c(C(=O)Nc2ccc(OCc3ccccn3)c(Cl)c2)cc1NC(=O)/C=C/CN(C)C`: the concentration for half-maximal inhibition (IC50) in the assay with A549 was > 10 µM; in the assay with HL-60, > 10 µM; in assay [1], 0.8 µM.

In the case of `CCOc1cc([N+](=O)[O-])c(C(=O)Nc2ccc(OCc3ccccn3)c(Cl)c2)cc1NC(=O)/C=C/CN(C)C`, the IC50 in the assay on A549 came out at 2.5 µM; with HL-60, 4 µM; in assay [1] it was 0.85 µM.

For the molecule `CN1CCN(Cc2ccc(C(=O)Nc3ccc(-c4cncc(C#N)c4Nc4ccc(F)c(Cl)c4)cc3)cc2)CC1`, the values for the IC50 (in the assay with A549; in the assay with HL-60; in assay [1]) were > 10 µM, 5 µM and 3 µM, respectively.

For the molecule `CCOc1cc([N+](=O)[O-])c(C(=O)Nc2ccc(F)c(Cl)c2)cc1NC(=O)/C=C/CN(C)C`, the values for the IC50 (in the assay with A549; in the assay with HL-60; in assay [1]) were > 10 µM, 6 µM and 6 µM, respectively.

Take `Cc1ccc(NC(=O)c2ccc(CN3CCN(C)CC3)cc2)cc1C(=O)Nc1ccc(OCc2cccc(F)c2)c(Cl)c1`: the figures for the IC50 (in the assay with A549; in the assay on HL-60; in assay [1]) were 5.5 µM, 6 µM and 0.6 µM, respectively.

The record behind these values is ChEMBL document CHEMBL2384937, “Design, synthesis and biological evaluation of novel pyrimidine, 3-cyanopyridine and m-amino-N-phenylbenzamide based monocyclic EGFR tyrosine kinase inhibitors” (Bioorg Med Chem, 2013).
